Data taken from ChEMBL document CHEMBL1123934, “Indazoles as indole bioisosteres: synthesis and evaluation of the tropanyl ester and amide of indazole-3-carboxylate as antagonists at the serotonin 5HT3 receptor” (J Med Chem, 1987).

Tests used:
Type in all cases: functional
[1] = target: T1, Serotonin 3 (5-HT3) receptor (Rattus norvegicus) (UniProt P35563+Q9JJ16); assay: The compound was evaluated for the inhibition of the von Bezold-Jarisch reflex in rat administered intravenously
Outline: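 Urethane-anesthetized rats; serotonin bolus 0.03 mg/kg iv (femoral vein) gives control reflex bradycardia. After heart rate returns to baseline (within 5 min), test compound iv as free base in dilute acid (≤1% HCl). Serotonin challenge repeated after 15 min. Percent inhibition of bradycardia at three doses, n ≥ 3 each. ED50 from mean values.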

[2] = target: T1, Serotonin 3 (5-HT3) receptor (Rattus norvegicus); assay: The compound was evaluated for the inhibition of the von Bezold-Jarisch reflex in rat administered orally
Outline: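 Overnight-fasted rats gavaged with compound (free base in ≤1% HCl, 5 mL/kg). Urethane anesthesia 45 min later. Serotonin bolus 0.03 mg/kg iv 15 min after anesthesia. Saline-dosed rats as controls. Percent inhibition of reflex bradycardia at three doses, n ≥ 3 each. ED50 from mean values.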

[3] = target: T1, Serotonin 3 (5-HT3) receptor (Rattus norvegicus); assay: Selectivity ratio of peroral vs intravenous delivery

| Structure (SMILES) | ED50 [1] [mg/kg] | ED50 [2] [mg/kg] | Ratio [3] |
| --- | --- | --- | --- |
| CN1[C@@H]2CC[C@H]1C[C@@H](OC(=O)c1c[nH]c3ccccc13)C2 | 0.004 | 0.2 | 50 |
| CN1C2CCC1CC(OC(=O)c1[nH]nc3ccccc13)C2 (stereo unspecified) | 0.003 | 0.2 | 66 |
| CN1C2CCC1CC(NC(=O)c1c3ccccc3nn1C)C2 (stereo unspecified) | > 0.01 |  |  |
| CN1C2CCC1CC(NC(=O)c1n[nH]c3ccccc13)C2 (stereo unspecified) | 0.002 | 0.02 | 10 |
| CN1C2CCCC1CC(NC(=O)c1nn(C)c3ccccc13)C2 (stereo unspecified) |  |  | 15 |
